Assay [1] addresses T1, Acyl-protein thioesterase 1 (Homo sapiens, UniProt O75608). The experiment in a line: Inhibition of APT1 (unknown origin) by FluPol-ABPP assay. In a few lines: (§1)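 Fluorescence polarization competitive ABPP (FluoPol-ABPP) in high-throughput format. Recombinant human APT enzyme was preincubated with candidate inhibitor at 10 µM. FP-TAMRA was then added for a short, time-dependent reaction under non-equilibrium conditions. Read-out was the polarization signal of probe labeling of the active site.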

In assay [2] the target is T2, Acyl-protein thioesterase 2 (Homo sapiens, UniProt O95372). The experiment in a line: Inhibition of APT2 (unknown origin) by FluPol-ABPP assay. Summed up:
as §1

The target in assay [3] is T1, Acyl-protein thioesterase 1. As to the kind of experiment: Inhibition of APT1 (unknown origin).
For assay [4], the target named is T2, Acyl-protein thioesterase 2. The experiment in a line: Inhibition of APT2 (unknown origin).
For assay [5], the target named is T3, sn-1-specific diacylglycerol lipase ABHD11 (Homo sapiens, UniProt Q8NFV4).
T3 sequence (Q8NFV4 whole entry): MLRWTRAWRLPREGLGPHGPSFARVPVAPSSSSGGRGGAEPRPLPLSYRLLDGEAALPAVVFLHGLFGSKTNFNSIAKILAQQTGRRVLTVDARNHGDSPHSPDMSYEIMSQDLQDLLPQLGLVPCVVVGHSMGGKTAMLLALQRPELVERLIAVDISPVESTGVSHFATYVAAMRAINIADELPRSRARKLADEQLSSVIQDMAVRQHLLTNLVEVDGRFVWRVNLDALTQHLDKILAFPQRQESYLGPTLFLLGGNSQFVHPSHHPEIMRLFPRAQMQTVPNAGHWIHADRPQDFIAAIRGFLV
The experiment in a line: Inhibition of ABHD11 (unknown origin). In a few lines: (§2)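 Potency and selectivity were measured by gel-based competitive ABPP. The enzyme source was preincubated with inhibitor, then labeled with a fluorophosphonate activity-based probe. Residual active-site labeling was visualized in-gel.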

The target in assay [6] is T2, Acyl-protein thioesterase 2. The experiment in a line: Inhibition of human APT2. Summed up: as §2
For assay [7], the target named is T1, Acyl-protein thioesterase 1. As to the kind of experiment: Inhibition of human APT1. In a few lines:
as §2

Assay [8] is described as follows: Inhibition of Toxoplasma gondii ASH1. In a few lines:
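The Toxoplasma gondii APT homologue TgASH1 was assayed by competitive ABPP. The inhibitor was preincubated, followed by activity-based probe labeling. Loss of probe labeling of TgASH1 was scored across inhibitor concentrations.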

Assay [9] addresses T2, Acyl-protein thioesterase 2. As to the kind of experiment: Inhibition of APT2 (unknown origin) by enzyme kinetic assay.

For nine compounds, Ki and IC50 results are on record in ChEMBL document CHEMBL3132844, “Acyl protein thioesterase inhibitors as probes of dynamic S-palmitoylation” (Medchemcomm, 2014).

What is called Ki is the dissociation constant of the complex between target and ligand, obtained from inhibition or displacement. Higher therefore signals lower affinity. As a reminder, the IC50 is the point on the concentration scale where inhibition reaches its midpoint.

T2 sequence (O95372 whole entry): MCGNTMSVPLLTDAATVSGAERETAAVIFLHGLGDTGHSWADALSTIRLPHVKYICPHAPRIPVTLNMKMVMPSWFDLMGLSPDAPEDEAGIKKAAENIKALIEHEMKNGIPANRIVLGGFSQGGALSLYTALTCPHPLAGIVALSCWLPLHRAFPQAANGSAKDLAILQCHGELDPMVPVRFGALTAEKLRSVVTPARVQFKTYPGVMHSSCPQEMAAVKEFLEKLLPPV
T1 sequence (O75608 whole entry): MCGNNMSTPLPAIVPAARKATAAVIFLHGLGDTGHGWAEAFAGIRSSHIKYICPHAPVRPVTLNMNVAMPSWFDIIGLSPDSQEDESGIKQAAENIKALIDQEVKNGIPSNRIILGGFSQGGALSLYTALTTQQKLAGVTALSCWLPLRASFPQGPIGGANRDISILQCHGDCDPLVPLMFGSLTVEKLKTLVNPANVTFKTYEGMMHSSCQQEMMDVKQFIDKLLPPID

As for `COc1ccc(N2CCN(C(=O)c3cc4c(s3)-c3ccccc3S(=O)(=O)C4)CC2)cc1`, the Ki in [1] is more than 10000 nM; in assay [2], 230 nM.
On to `CCCCCCCCCC[C@@H]1C(=O)O[C@H]1CCc1ccc(OC)c(OC)c1` [PALMOSTATIN B], for which the IC50 in assay [3] was found to be 5.4 nM; in assay [4], 37.7 nM. In addition, in assay [4], the affinity, expressed as Ki, was 34 nM.
In turn, `CCCCCCCCCC[C@@H]1C(=O)O[C@H]1CCCCS(=O)(=O)CCCN(C)C` showed a half-maximal inhibitory concentration (IC50) in assay [4] of 19.6 nM.
Take `CC(C)(C)C1CCN(C(=O)n2ncc(C(O)(c3ccccc3)c3ccccc3)n2)CC1`: the IC50 in assay [5] was less than 30 nM; in [6], 30 nM; in assay [7] it was 17 nM.
In the same order, the values of `O=C(N1CCCCC1)n1ncc(C(O)(c2ccccc2)c2ccccc2)n1` are less than 30 nM, 200 nM and less than 30 nM.
Consider `CCCOc1oc(=O)c2cc(N)ccc2c1Cl`, for which the IC50 in assay [8] turned out to be 1320 nM. This lies in the single-digit micromolar range.
In assay [9], `CN(C)CCOB(c1ccccc1)c1ccc(COCc2ccc(B(OCCN(C)C)c3ccccc3)cc2)cc1` showed a Ki of 730 nM. This lies in the sub-micromolar range.
In the case of `CCC1CCCCN1C(=O)n1ncc(C(O)(c2ccccc2)c2ccccc2)n1` (stereo not drawn), the IC50 was less than 30 nM in assay [5], more than 10000 nM in [6] and more than 10000 nM in [7].
`O=C(CN1CCN(C(=O)c2ccco2)CC1)Nc1cc(C(F)(F)F)ccc1Cl` had a Ki in assay [2] of more than 10000 nM.
